Calls of active or inactive are those of the source. No cut-off for these calls is given here.
Key:
Lactobacillus crispatus [1] = assay: Suppression of cell viability loss of Lactobacillus crispatus in stationary phase culture at 100 ug/ml after 48 hrs; type: functional
Outline: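 Stationary-phase L. crispatus broth cultures were incubated a further 48 h at 37°C without GML or with GML at 100 µg/ml. Viable counts were then determined by plating.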

Staphylococcus aureus [2] = assay: Inhibition of Staphylococcus aureus MN8 infection induced IL-8 production in human HVEC assessed as at 100 ug/ml by enzyme-linked immunosorbent assay; type: functional, organism-based
Outline: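 Human vaginal epithelial cells in keratinocyte serum-free medium without antibiotics were seeded 2–3 days beforehand in 96-well plates. S. aureus MN8 was grown overnight in Todd-Hewitt broth, washed and resuspended in PBS at pH 7.2. Cells received 10^6–10^8 CFU in triplicate, with or without GML at 100 µg/ml, for 6 h. IL-8 was measured by ELISA.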

Gardnerella = assay: Bactericidal activity against Gardnerella at >=20 ug/ml; type: functional
Staphylococcus aureus [3] = assay: Growth inhibition of Staphylococcus aureus MN8 using 5% compound-formulated gel after 24 hrs; type: functional, organism-based
Outline: (§1)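 Agar disk test: paper disks carrying 30 µl of 5% GML in K-Y warming gel were placed on Todd-Hewitt agar lawns of about 10^6 L. crispatus or S. aureus MN8. Plates were incubated overnight at 37°C in 7% CO2 and scored for visible growth inhibition around the disks. Done in quadruplicate.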

[4] = Effect on growth of Lactobacillus crispatus at 20 ug/ml after 24 hrs
Outline: (§2)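 L. crispatus grown in Todd-Hewitt broth flasks at 37°C with shaking, with or without nonformulated GML at 20, 50 or 100 µg/ml. The starting inoculum was 3.0 x 10^6/ml. Samples were taken over 24 h for CFU plate counts.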

[5] = Effect on growth of Lactobacillus crispatus using 5% compound-formulated gel after 24 hrs; outline: as §1
[6] = Effect on growth of Lactobacillus crispatus at 50 ug/ml after 24 hrs; outline: as §2
Helicobacter = assay: Bactericidal activity against Helicobacter at >=20 ug/ml; type: functional
Staphylococcus = assay: Effect on growth of vaginal coagulase negative staphylococci flora in rhesus monkey administered twice daily dose of 5% compound-formulated gel for first 8 weeks followed by 3-weeks rest period and subsequent once daily dose for […] measured 6 months post dose; type: functional, organism-based
Outline: (§3)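 Rhesus macaques (9 on GML, 3 on vehicle per time point) received 1 ml intravaginal gel containing 50 mg GML in K-Y warming gel, or vehicle gel, by needleless syringe. Dosing was twice daily for 8 weeks, then 3 weeks of rest, then once daily for 11 weeks. Vaginal swabs were taken 1 h post-dose, held at 4°C, serially diluted in Todd-Hewitt broth and plated on chocolate agar at 37°C in 7% CO2.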

[7] = Effect on lactic acid production in Lactobacillus crispatus at 50 ug/ml after 8 to 24 hrs; type: ADME
Outline: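 Todd-Hewitt broth cultures of L. crispatus were started at 3.0 x 10^6/ml with or without nonformulated GML at 50 µg/ml and incubated at 37°C with shaking. Culture pH was measured on samples removed at set times as an acid-production read-out.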

Lactobacillus crispatus [8] = assay: Suppression of cell viability loss of Lactobacillus crispatus in stationary phase culture at 100 ug/ml after 48 hrs
Haemophilus = assay: Bactericidal activity against Haemophilus at >=20 ug/ml; type: functional, organism-based
Rhesus monkey [9] = assay: Toxicity in rhesus monkey assessed as induction of vaginal mucosal lesions administered twice daily dose of 5% compound-formulated gel for first 8 weeks followed by 3-weeks rest period and subsequent once daily dose for […] measured 6 months post dose by extensive colposcopy; type: organism-based, Macaca mulatta; conditions: in vivo, topical_or_ocular, 4383 h
[10] = Effect on growth of vaginal Lactobacillus flora in rhesus monkey administered twice daily dose of 5% compound-formulated gel for first 8 weeks followed by 3-weeks rest period and subsequent once daily dose for […] measured 6 months post dose; conditions: in vivo, topical_or_ocular, 4383 h; outline: as §3
Rhesus monkey [11] = assay: Toxicity in rhesus monkey assessed as induction of vaginal inflammation administered twice daily dose of 5% compound-formulated gel for first 8 weeks followed by 3-weeks rest period and subsequent once daily dose for […] measured 6 months post dose by extensive colposcopy; type: organism-based, Macaca mulatta; conditions: in vivo, topical_or_ocular, 4383 h
[12] = system: Human immunodeficiency virus 1; assay: Antiviral activity against HIV1 infected in human T cells assessed as inhibition of viral infection at 100 ug/mL; type: functional, organism-based; conditions: T-cell

CCCCCCCCCCCC(=O)OCC(O)CO (stereo unspecified) [GLYCEROL MONOLAURATE]
Activity (Lactobacillus crispatus [1]): Active | inhibition (Staphylococcus aureus [2]): Active | inhibition (Gardnerella): Active | growth inhibition (GI) (Staphylococcus aureus [3]): Active | Activity [4]: Non-toxic | Activity [5]: Non-toxic | Activity [6]: Non-toxic | inhibition (Helicobacter): Active | Activity (Staphylococcus): Non-toxic | Activity [7]: Non-toxic | Activity (Lactobacillus crispatus [8]): Active | inhibition (Haemophilus): Active | Activity (Rhesus monkey [9]): Non-toxic | Activity [10]: Non-toxic | Activity (Rhesus monkey [11]): Non-toxic | inhibition [12]: Active
